Results gathered from unrelated publications.
Lines come from different studies, so protocols differ.
Target: Acetylcholinesterase (ache, Electrophorus electricus, UniProt O42275)
Read-out: enzyme activity
Action: inhibitor
Technique: Ellman

SMILES	IC50
O=[N+]([O-])c1ccc(-c2nnc(-c3ccc(OCc4cn(Cc5ccccc5)nn4)cc3)o2)cc1	> 100 µM
O=C(O)C(/C=C/c1c(Cl)cccc1Cl)=N\Nc1nc(-c2ccc(Br)cc2)cs1	0.655 µM
O=[N+]([O-])c1ccc(-c2nnc(-c3ccc(OCc4cn(Cc5ccc(Cl)cc5)nn4)cc3)o2)cc1	> 100 µM
COc1ccc(-c2csc(N/N=C(/C=C/c3c(Cl)cccc3Cl)C(=O)O)n2)cc1	0.499 µM
CC(C)(C)OC(=O)NC1CCCN(C(=O)/C=C/c2ccc(Cl)cc2)C1 (stereo not shown)	> 50 µM
COc1cc(/C=C/C(=O)NC2CCN(Cc3ccccc3)CC2)ccc1OC(=O)N(C)C	5.2 µM
COc1cccc(/C=C/C(=O)N2CCCC(NC(=O)OC(C)(C)C)C2)c1 (stereo not shown)	> 50 µM
COc1ccc(-c2nnc(-c3ccc(OCc4cn(Cc5ccc(F)cc5)nn4)cc3)o2)cc1	> 100 µM
CCN(C)C(=O)Oc1ccc(CCC(=O)N2CCC(Cc3ccccc3)CC2)cc1OC	9.1 µM
Clc1ccc(Cn2cc(COc3ccc(-c4nnc(-c5ccccc5)o4)cc3)nn2)cc1	> 100 µM
CC(C)(C)OC(=O)NC1CCCN(C(=O)/C=C/c2cccc([N+](=O)[O-])c2)C1 (stereo not shown)	35.1 µM
COc1ccc(-c2nnc(-c3ccc(OCc4cn(Cc5ccccc5)nn4)cc3)o2)cc1	> 100 µM
COc1cc(CCC(=O)N2CCC(Cc3ccccc3)CC2)ccc1OC(=O)N(C)C	8.6 µM
Cc1ccc(/C=C/C(=O)N2CCCC(NC(=O)OC(C)(C)C)C2)cc1 (stereo not shown)	> 50 µM
CCN(CC)C(=O)Oc1ccc(CCC(=O)N2CCC(Cc3ccccc3)CC2)cc1OC	9.3 µM
CCOc1ccc(/C=C/C(=O)N2CCCC(NC(=O)OC(C)(C)C)C2)cc1 (stereo not shown)	> 50 µM
CN(C)C(=O)Oc1ccc(/C=C/C(=O)NC2CCN(Cc3ccccc3)CC2)cc1	5.9 µM
Fc1ccc(-c2nnc(-c3ccc(OCc4cn(Cc5ccc(Br)cc5)nn4)cc3)o2)cc1	> 100 µM
CCN(C)C(=O)Oc1ccc(CCC(=O)N2CCc3ccccc3C2)cc1	8.3 µM
O=C(O)C(/C=C/c1c(Cl)cccc1Cl)=N\Nc1nc(-c2ccc(Cl)cc2)cs1	0.092 µM
Fc1ccc(-c2nnc(-c3ccc(OCc4cn(Cc5ccccc5)nn4)cc3)o2)cc1	> 100 µM
CC(C)(C)OC(=O)NC1CCCN(C(=O)/C=C/c2ccccc2Cl)C1 (stereo not shown)	19.7 µM
CCN(CC)C(=O)Oc1ccc(/C=C/C(=O)NC2CCN(Cc3ccccc3)CC2)cc1	4.5 µM
CC(C)(C)OC(=O)NC1CCCN(C(=O)/C=C/c2cccc(Cl)c2)C1 (stereo not shown)	> 50 µM
Cc1ccc(Cn2cc(COc3ccc(-c4nnc(-c5ccc([N+](=O)[O-])cc5)o4)cc3)nn2)cc1	> 100 µM
